Assay results published in ChEMBL document CHEMBL2390922, “Synthesis and biological evaluation of sulforaphane derivatives as potential antitumor agents” (Eur J Med Chem, 2013).

test system: MCF7; test: Cytotoxicity against human MCF7 cells after 72 hrs by MTT assay; type: functional, cell-based; details: MCF7, 72 h
Method in brief: (§1)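 Cells were grown in RPMI-1640 or DMEM with 10% NBS or FBS and 100 U/mL penicillin, at 37 °C under 5% CO₂. After 72 h with a range of compound concentrations, MTT was added for a further 4 h at 37 °C. Formazan was dissolved in DMSO and absorbance read at 570 and 630 nm. Assays ran in triplicate across three independent experiments, and IC₅₀ was calculated for 50% loss of viability.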

Structure (SMILES) | IC50 [µM]
[O-][S+](CCCCCN=C=S)Cc1ccccc1 (stereo not given) | 3.83
CC(C)[S+]([O-])CCCCCN=C=S (stereo not given) | 6.78
[O-][S+](CCCCN=C=S)Cc1ccccn1 (stereo not given) | 6.89
CCC[S+]([O-])CCCCN=C=S (stereo not given) | 5.96
CC(C)C[S+]([O-])CCCCN=C=S (stereo not given) | 3.66
[O-][S+](CCCCCCN=C=S)Cc1ccccc1 (stereo not given) | 5.49
CC(C)[S+]([O-])CCCN=C=S (stereo not given) | 7.93
CC[S+]([O-])CCCCN=C=S (stereo not given) | 8.26
O=c1[nH]cc(F)c(=O)[nH]1 [FLUOROURACIL] | 10.1
CC(C)[S+]([O-])CCCCCCN=C=S (stereo not given) | 9.76
[O-][S+](CCCN=C=S)Cc1ccccc1 (stereo not given) | 7.92
CC(C)[S+]([O-])CCCCN=C=S (stereo not given) | 8.82

test system: HepG2; test: Cytotoxicity against human HepG2 cells after 72 hrs by MTT assay; type: functional, cell-based; details: HepG2, 72 h; method in brief: as §1

Structure (SMILES) | IC50 [µM]
[O-][S+](CCCCCN=C=S)Cc1ccccc1 (stereo not given) | 3.91
CC(C)[S+]([O-])CCCCCN=C=S (stereo not given) | 3.69
[O-][S+](CCCCN=C=S)Cc1ccccn1 (stereo not given) | 5.35
CCC[S+]([O-])CCCCN=C=S (stereo not given) | 3.91
CC(C)C[S+]([O-])CCCCN=C=S (stereo not given) | 2.16
[O-][S+](CCCCCCN=C=S)Cc1ccccc1 (stereo not given) | 6.17
CC(C)[S+]([O-])CCCN=C=S (stereo not given) | 7.14
CC[S+]([O-])CCCCN=C=S (stereo not given) | 5.35
CC(C)[S+]([O-])CCCCCCN=C=S (stereo not given) | 7.82
[O-][S+](CCCN=C=S)Cc1ccccc1 (stereo not given) | 9.84
CC(C)[S+]([O-])CCCCN=C=S (stereo not given) | 2.05

test system: not listed separately; test: Cytotoxicity against human SH-SY5Y cells after 72 hrs by MTT assay; type: functional, cell-based; details: not given; method in brief: as §1

Structure (SMILES) | IC50 [µM]
[O-][S+](CCCCCN=C=S)Cc1ccccc1 (stereo not given) | 7.01
CC(C)[S+]([O-])CCCCCN=C=S (stereo not given) | 8.62
[O-][S+](CCCCN=C=S)Cc1ccccn1 (stereo not given) | 7.83
CCC[S+]([O-])CCCCN=C=S (stereo not given) | 7.66
CC(C)C[S+]([O-])CCCCN=C=S (stereo not given) | 5.7
[O-][S+](CCCCCCN=C=S)Cc1ccccc1 (stereo not given) | 7.63
CC(C)[S+]([O-])CCCN=C=S (stereo not given) | 18.1
CC[S+]([O-])CCCCN=C=S (stereo not given) | 9.81
O=c1[nH]cc(F)c(=O)[nH]1 [FLUOROURACIL] | 0.97
CC(C)[S+]([O-])CCCCCCN=C=S (stereo not given) | 7.82
[O-][S+](CCCN=C=S)Cc1ccccc1 (stereo not given) | 8.89
CC(C)[S+]([O-])CCCCN=C=S (stereo not given) | 9.42

test system: HCT-116; test: Cytotoxicity against human HCT116 cells after 72 hrs by MTT assay; type: functional, cell-based; details: HCT-116, 72 h; method in brief: as §1

Structure (SMILES) | IC50 [µM]
[O-][S+](CCCCCN=C=S)Cc1ccccc1 (stereo not given) | 5.19
CC(C)[S+]([O-])CCCCCN=C=S (stereo not given) | 3.42
[O-][S+](CCCCN=C=S)Cc1ccccn1 (stereo not given) | 3.72
CCC[S+]([O-])CCCCN=C=S (stereo not given) | 3.95
CC(C)C[S+]([O-])CCCCN=C=S (stereo not given) | 2.06
[O-][S+](CCCCCCN=C=S)Cc1ccccc1 (stereo not given) | 11.6
CC(C)[S+]([O-])CCCN=C=S (stereo not given) | 15.9
CC[S+]([O-])CCCCN=C=S (stereo not given) | 3.85
O=c1[nH]cc(F)c(=O)[nH]1 [FLUOROURACIL] | 3.24
CC(C)[S+]([O-])CCCCCCN=C=S (stereo not given) | 9.46
[O-][S+](CCCN=C=S)Cc1ccccc1 (stereo not given) | 15.6
CC(C)[S+]([O-])CCCCN=C=S (stereo not given) | 3.74

test system: Vero; test: Cytotoxicity against African green monkey Vero cells after 72 hrs by MTT assay; type: cell-based; details: Chlorocebus sabaeus

Structure (SMILES) | IC50 [µM]
[O-][S+](CCCCCN=C=S)Cc1ccccc1 (stereo not given) | 5.85
CC(C)[S+]([O-])CCCCCN=C=S (stereo not given) | 10.3
[O-][S+](CCCCN=C=S)Cc1ccccn1 (stereo not given) | 7.65
CCC[S+]([O-])CCCCN=C=S (stereo not given) | 5.64
CC(C)C[S+]([O-])CCCCN=C=S (stereo not given) | 4.98
[O-][S+](CCCCCCN=C=S)Cc1ccccc1 (stereo not given) | 4.33
CC(C)[S+]([O-])CCCN=C=S (stereo not given) | 8.25
CC[S+]([O-])CCCCN=C=S (stereo not given) | 7.9
O=c1[nH]cc(F)c(=O)[nH]1 [FLUOROURACIL] | 9.71
CC(C)[S+]([O-])CCCCCCN=C=S (stereo not given) | 7.31
[O-][S+](CCCN=C=S)Cc1ccccc1 (stereo not given) | 10.1
CC(C)[S+]([O-])CCCCN=C=S (stereo not given) | 10.4

test system: A549; test: Cytotoxicity against human A549 cells after 72 hrs by MTT assay; type: functional, cell-based; details: A549, 72 h
Method in brief: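 After 72 h with a range of compound concentrations, MTT was added for a further 4 h at 37 °C. Formazan was dissolved in DMSO and absorbance read at 570 and 630 nm. Assays ran in triplicate across three independent experiments, and IC₅₀ was calculated for 50% loss of viability.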

Structure (SMILES) | IC50 [µM]
[O-][S+](CCCCCN=C=S)Cc1ccccc1 (stereo not given) | 6.21
CC(C)[S+]([O-])CCCCCN=C=S (stereo not given) | 7.75
[O-][S+](CCCCN=C=S)Cc1ccccn1 (stereo not given) | 8.33
CCC[S+]([O-])CCCCN=C=S (stereo not given) | 10.7
CC(C)C[S+]([O-])CCCCN=C=S (stereo not given) | 9.09
[O-][S+](CCCCCCN=C=S)Cc1ccccc1 (stereo not given) | 14.7
CC(C)[S+]([O-])CCCN=C=S (stereo not given) | 16.7
CC[S+]([O-])CCCCN=C=S (stereo not given) | 10.2
CC(C)[S+]([O-])CCCCCCN=C=S (stereo not given) | 12
[O-][S+](CCCN=C=S)Cc1ccccc1 (stereo not given) | 11.8
CC(C)[S+]([O-])CCCCN=C=S (stereo not given) | 10.4
